Screening results as filed in PubChem BioAssay.
STAT3 inh: IL-6 driven STAT3 reporter inhibitors, primary screen, U3A cells, luciferase, luminescence, MLSCN library. IL-6 STAT3-luciferase reporter; host cell line lacks STAT1. inhibition, % at 5.5 µM. 190,000 tested, 0.89% active. AID 862, 2007;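 active = inhibition above the mean inhibition across all screened compounds plus 3 SD, cut at about 44% in these data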;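 note: 0% = DMSO only wells and 100% = 100 µM nifuroxazide control wells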
b-catenin transl: modulators of beta-catenin nuclear translocation, primary screen, imaging, HeLa cells, immunofluorescence, high-content; nuclear translocation activity, % at 5 µM; 190,000 tested, 0.3% active; AID 1665, 2009;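 active = nuclear translocation activity above 50% at 5 µM, with a well cell count of 50 or more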;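 note: per-cell ratio of nuclear to cytoplasmic median beta-catenin stain intensity; plate controls were DMSO negative control for no effect and GSK-3 inhibitor IX positive control for full effect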
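Test system: human HeLa cells, native beta-catenin. Compound dosing: 5 µM primary single dose, 0.1% DMSO, 0.02–20 µM confirmation series. Incubation: compound exposure 24 h at 37°C. Detection: beta-catenin immunostaining with DAPI counterstain, 20x imaging, 6 fields/well. Read-out basis: Nuclear/cytoplasmic beta-catenin signal ratio, % activation.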
STAT3 act-1: IL-6 driven STAT3 reporter potentiators, primary screen, U3A cells, luciferase, luminescence, MLSCN library; IL-6 STAT3-luciferase reporter; 100% = signal with IL-6 EC80 alone; activation (% of control), % at 5.6 µM; 190,000 tested, 0.91% active; AID 871, 2007;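 active = activation above the screen-wide mean of compound activation plus 3 SD, cut at about 130% in these data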;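 note: 0% = background luminescence of wells with medium and substrate only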
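System – human U3A cells carrying STAT3-luciferase construct · Probe or stimulus – Interleukin-6, 33 ng/mL · Schedule – compound 1 h, then IL-6 6 h at 37 °C · Signal – luminescence from STAT3-driven luciferase reporter · Evaluation – percent of IL-6-only median luminescence · Benchmarks – IL-6-only high control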
STAT1 inh: STAT1 signaling inhibitors, primary screen, cell-based, HTS, luciferase reporter | NIH 3T3 STAT1-luciferase reporter, IFN-gamma, luminescence | AID 920, 2007 | 200,000 tested, 0.35% active | inhibition, % at 5.5 µM;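 active = inhibition above a set limit, the mean inhibition across all tested compounds plus 3 SD, cut at about 34% in these data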;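 note: 0% = IFN-gamma with DMSO and 100% = IFN-gamma with 300 µM nifuroxazide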
MT stabilizer: microtubule stabilizers in HeLa cells, primary screen, imaging, high-content imaging | HeLa tubulin immunostaining HCS, 24 h; share of cells brighter than vehicle mean+2SD | % tubulin-high responders, % at 10 µM | 200,000 tested, 0.83% active;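 active = plate Z-score above 3 for both tubulin-high and condensed-nucleus cell shares, with cell loss under 80%, at 10 µM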;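 note: anti alpha tubulin signal scored within the nucleus-defined area of each cell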
STAT3 act-2: STAT3 reporter potentiators, retest of hits, confirmation, U3A cells, luciferase, luminescence | shares compounds with STAT3 act-1 | IL-6 potentiation; U3A cells lack STAT1; 100 means same as IL-6 alone | potentiation (% of control), % at 5.7 µM | 1,200 tested, 64% active | AID 1267, 2008;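 active = percent activation of the STAT3 luciferase reporter above a set limit taken from the earlier primary screen, cut at about 130% in these data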;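 note: 0% = background signal of medium plus substrate and 100% = median of IL-6 with DMSO wells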
NFkB act STAT3ct: NF-kB reporter activators in human cells, counter-screen for STAT3 activator project. shares compounds with STAT3 act-1. NF-kappaB reporter activation. AID 1309, 2008. activation (% of control), % at 5.7 µM. 1,200 tested, 11% active; in the data active = activation above about 120%;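 note: reporter induced by TNF-alpha stimulation; 100% = median of stimulated DMSO wells and 0% = no signal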
STAT1 act: STAT1 reporter activators, IFN-gamma induced, counter-screen for STAT3 activator project, cell-based, NIH 3T3, luciferase luminescence; NIH 3T3 STAT1-luciferase reporter; activation (% of control), % at 5.7 µM; AID 1318, 2008; 1,200 tested, 13% active; shares compounds with STAT3 act-1;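 active = activation above the solvent-only control well mean plus 3 SD, set per screening run, cut at about 120% in these data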;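 note: 100% = IFN-gamma with DMSO median signal so 100% means no change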
Active calls of the source: *; · = no result given. The list is not random: actives were taken first. Their share in the collection is about 2.4%.

SMILES | STAT3 inh | b-catenin transl | STAT3 act-1 | STAT1 inh | MT stabilizer | STAT3 act-2 | NFkB act STAT3ct | STAT1 act
COc1cc(C(=O)N[C@H](C(=O)Nc2nnc(C3CC3)s2)C(C)C)cc(OC)c1OC | · | 2 | · | · | · | · | · | ·
Cn1c(-[n+]2c(-c3ccccc3)cc(-c3ccccc3)cc2-c2ccccc2)nc2c([N+](=O)[O-])cccc21 | -53 | -4 | 151* | 11 | 3 | 147* | 104 | 98
CCC1=NN=C(c2ccc(F)cc2)C(c2c[nH]c3ccccc23)N1O (stereo unspecified) | -71 | -3 | 163* | -1 | 3 | 159* | 104 | 112
COc1cc(C(=O)Nc2ccc3c(c2)Cc2ccccc2-3)cc(OC)c1OC | 2 | 6 | 101 | -10 | 5 | · | · | ·
CCn1c(C(=O)Nc2ccsc2C(=O)OC)cc2sc(Cl)cc21 | -75 | · | 165* | 3 | 4 | 138* | 106 | 93
Cc1cc(NC(=O)Cc2cccs2)no1 | -47 | 0 | 143* | 1 | 2 | 131 | 108 | 100
CCOC(=O)Cc1cc(-c2ccccc2)nc2ccc3ccccc3c12 | -39 | 2 | 136* | -6 | 2 | 124 | 114 | 105
Cc1cc(C)n(-c2nc(-c3ccccc3)cs2)n1 | -44 | -2 | 137* | -14 | 2 | 120 | 121* | 122*
CCOC(=O)c1cnc(SC)nc1Oc1cccc(NS(=O)(=O)c2ccc(C)cc2)c1 | 7 | 0 | 95 | 0 | 15 | · | · | ·
COC(=O)c1sccc1NC(=O)c1ccc(Br)s1 | -50 | -1 | 150* | 10 | 1 | 146* | 104 | 104
Cc1cc(Nc2ccc(C)c(Cl)c2)nc(N2CCOCC2)n1 | · | 0 | · | · | · | · | · | ·
Cc1ccc(O)c(-c2cc(-c3ccccc3F)[nH]n2)c1 | -65 | 0 | 160* | -10 | 3 | 148* | 117 | 111
Cc1ccc(-n2nc(C)cc2NC(=O)CC#N)cc1 | 7 | 2 | 99 | 6 | 7 | · | · | ·
O=C(Nc1nc2ccccc2s1)c1ccc2c(c1)S(=O)(=O)c1ccccc1C2=O | -38 | 1 | 140* | -5 | 2 | 132 | 101 | 96
CN1C(=O)CSc2ccc(NC(=O)N3CCN(c4ccccn4)CC3)cc21 | 14 | 0 | 85 | 15 | 3 | · | · | ·
O=C1c2ccccc2C(=O)N1CCC1=CCCCC1 | -41 | · | 141* | -23 | 1 | 121 | 122* | 132*
CCOC(=O)C1=C(C)NC(C)=C(C(=O)OCC)C1c1cc2ccc(C)cc2[nH]c1=O | -46 | · | 143* | 8 | 45* | 129 | 92 | 99
COCCNC(=O)CCC(=O)NNc1nc2ccccc2c2nc(-c3ccccc3)nn12 | -4 | 0 | 105 | -6 | 5 | · | · | ·
O=C(N/N=C/c1ccccn1)c1cc(-c2ccccc2)nc2ccccc12 | · | 0 | · | · | · | · | · | ·
Fc1ccccc1N1CCN(c2ncnc3nc[nH]c23)CC1 | · | 0 | · | · | · | · | · | ·
CCOC(=O)c1c(C)oc2c1c1c(c3ccccc32)OCN(Cc2ccccn2)C1 | -63 | 4 | 150* | -7 | 3 | 126 | 99 | 93
COc1ccc(/C=N/n2cncn2)cc1Cn1cc([N+](=O)[O-])cn1 | · | -1 | · | · | · | · | · | ·
CN1C2C=C3C(C#N)=C(N)C(C#N)(C#N)[C@H](c4c(F)cccc4F)[C@H]3C1CC2 (stereo partly specified) | 3 | 1 | 101 | 0 | 4 | · | · | ·
O=S(=O)(Nc1ccc2cn[nH]c2c1)c1ccc(Cl)s1 | -49 | 0 | 138* | 0 | 3 | 122 | 97 | 95
CCOC(=O)c1ccccc1NC(=O)Cn1c(-c2nonc2N)nc2ccccc21 | -36 | 63* | 136* | 2 | 7 | 105 | 129* | 111
